Screening results (PubChem BioAssay)
PGC1a acetyl inh = inhibitors of PGC1a acetylation signal, primary screen, cell-based, U2OS, AlphaScreen, inhibitor mode; AID 651687, 2012; inhibition, % at 15.6 µM; AlphaScreen anti-acetyl-lysine; with virally co-expressed GCN5 acetyltransferase; actives 0.17% (n = 350,000);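 active means every replicate shows inhibition of at least 40%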
Cneo AK release = Cryptococcus neoformans cell lysis inducers, primary screen, AK release luminescence, single concentration; AID 651654, 2012; actives 0.2% (n = 360,000); lysis activity, % at 15 µM; C. neoformans lysis, adenylate kinase release luminescence, 4 h; normalised: neutral wells 0, clomiphene wells 100;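 active means mean lysis activity across replicates of at least 80%, whatever share of replicates individually reach that level; inactive means mean lysis activity below 80%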
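Assay system: Cryptococcus neoformans yeast cells / Dosing: single-point compound dose / Timing: 4 h at 37 °C static, read 1 h later / Measured by: luminescence of released adenylate kinase using an AK detection reagent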
SIRT5 block = SIRT5 desuccinylase inhibitors, primary screen, biochemical, fluorescence imaging, single point, set 5. actives 1.1% (n = 330,000). Purified SirT5, succinyl-peptide AMC, trypsin-coupled fluorescence. NAD-dependent protein deacylase sirtuin-5, mitochondrial (Homo sapiens), Q9NXA8. AID 652115, 2013. inhibition, % at 15 µM; in the data active means inhibition above about 15%
Target sequence (Q9NXA8 whole entry, looked up): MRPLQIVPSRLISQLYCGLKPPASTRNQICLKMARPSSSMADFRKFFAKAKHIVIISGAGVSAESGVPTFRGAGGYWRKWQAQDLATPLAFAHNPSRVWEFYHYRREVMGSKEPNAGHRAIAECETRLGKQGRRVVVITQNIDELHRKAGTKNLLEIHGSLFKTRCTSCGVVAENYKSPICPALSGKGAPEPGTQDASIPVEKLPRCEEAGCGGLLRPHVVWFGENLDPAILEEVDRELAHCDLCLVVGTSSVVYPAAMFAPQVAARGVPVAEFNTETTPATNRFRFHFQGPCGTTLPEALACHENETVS
C2C12 statin = suppressors of statin myotoxicity in C2C12 myotubes, primary screen, cell-based, single point, plate reader; C2C12 myotubes + simvastatin, ATP luminescence, 48 h; scaled: DMSO 0, geranylgeraniol control 100; actives 0.78% (n = 330,000); rescue of ATP level, % at 7.49 µM;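 active means mean ATP rescue above about 67%, or every replicate alone reaching that limit, limit read from the data, passing the limit was not always enough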;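 further: myotubes were challenged with 10 µM simvastatin during compound exposure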
Ecoli rRNA inh = reduced GFP signal of wild-type E. coli, primary screen, bacterial rRNA inhibitor project, GFP/RFP fluorescence, OD600, single point; actives 1.6% (n = 350,000); GFP signal change (wild-type ribosome), % (concentration not given with the values); E. coli WT GFP vs humanized-ribosome RFP mutants, 24 h; active compounds read low; DMSO median 0, no signal -100;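 active means significant combined selectivity score with lowered wild-type GFP, culture density cut under 30%, mutant RFP and density less affected; inactive means any of these conditions unmet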
S100A4 inh HTS = inhibitors of S100A4-myosin IIA peptide binding, primary screen, biochemical, fluorescence polarization, TAMRA-MyoIIA peptide; inhibition, % at 10.7 µM; actives 0.14% (n = 360,000); AID 652163, 2013; Protein S100-A4 (Homo sapiens), P26447;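 active means mean inhibition of at least 70% across replicates, with every replicate also reaching that level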
Target sequence (P26447 whole entry, looked up): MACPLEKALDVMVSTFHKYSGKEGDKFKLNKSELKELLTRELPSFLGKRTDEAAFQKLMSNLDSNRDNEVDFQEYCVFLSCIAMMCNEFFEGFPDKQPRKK
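assay system = human S100A4 monomer with TAMRA-labelled myosin IIA peptide | also added = labelled myosin peptide probe, 5 nM | incubation = 5 min between mix addition and reading | control set = DMSO and TFP controls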
Each line names hits and unclear results; the compound was inactive in the other large screens; ! = not active in a repeat. Shown are actives, neighbours in structure and some others; about 3% of the full set was active somewhere.

O=C(c1ccccc1)c1ccc(OCC(O)CN2CCN(S(=O)(=O)N3CCCCC3)CC2)cc1 (centres undefined)	C2C12 statin 77 (no result: SIRT5 block, Ecoli rRNA inh, S100A4 inh HTS)
CCCCN(CCCC)S(=O)(=O)c1ccc(OC)c2ncccc12	C2C12 statin 66 (no result: SIRT5 block, Ecoli rRNA inh, S100A4 inh HTS)
CN1[C@H](C(=O)NC2CCCCC2)[C@@H](CO)[C@@H]2Cn3c(ccc(-c4cccc(F)c4)c3=O)[C@@H]21	SIRT5 block 16.5 (no result: PGC1a acetyl inh)
O=C(/C=C/c1ccccc1)N(Cc1cccs1)C1CCS(=O)(=O)C1 (centres undefined)	none
Cc1ccsc1/C=N/NC(=O)c1nnn(-c2nonc2N)c1C(C)C	Ecoli rRNA inh -18
O=C(Nc1ccccc1)Nc1ccc2c(c1)[C@H]1C[C@@H](CC(=O)N3CCOCC3)O[C@@H](CO)[C@H]1O2	none (no result: SIRT5 block, S100A4 inh HTS)
CCCC(=O)Nc1ccc2c(c1)OC[C@@H](C)N(Cc1ccccn1)C[C@@H](C)[C@H](OC)CN(C)C2=O	Cneo AK release 94
CC(=O)N1CCC2(CC1)C/C(=N\NC(=S)Nc1ccccc1C)c1cc(O)ccc1O2	SIRT5 block 20.8
CC(=O)Nc1ccc(S(=O)(=O)Nc2cccc(-n3cnnn3)c2)cc1	none (no result: PGC1a acetyl inh, Cneo AK release, C2C12 statin)
COCCNC(=O)C[C@H]1C=C[C@@H](NC(=O)NC2CCCC2)[C@H](CO)O1	none
Cc1cc(Cn2nc(C(=O)NCC3CC3)cc2-c2ccccc2)on1	Ecoli rRNA inh -27
CO[C@@H](CN(C)C(=O)c1ccc2c(c1)OCO2)[C@@H](C)CN([C@H](C)CO)S(=O)(=O)c1ccc(Cl)cc1	none
O=C(Nc1nnc(-c2ccc(Br)cc2)o1)c1ccco1	none (no result: SIRT5 block, Ecoli rRNA inh, S100A4 inh HTS)
COc1ccc(NC(=O)CN2CCCC2)cc1	none
COc1ccc(C(CC(=O)c2ccc(C)cc2)Sc2ccccc2N)cc1 (centres undefined)	none
O=C(c1ccco1)N1CCN(Cc2nc(Cc3ccccc3)no2)CC1	none (no result: Cneo AK release, C2C12 statin)
N/C(=N\OC(=O)c1cccs1)c1cccc([N+](=O)[O-])c1	SIRT5 block 35
Cc1ccc(NC(=O)c2cc(Cl)nc3ccccc23)cc1	none (no result: SIRT5 block, Ecoli rRNA inh, S100A4 inh HTS)
O=C(C[C@H]1CC[C@@H]2[C@H](COC[C@H](O)CN2C(=O)c2ccc(F)cc2)O1)Nc1ccc(-c2ccccc2)cc1	none
O=C(NCC[C@@H]1CC[C@H](NS(=O)(=O)c2ccccc2)[C@@H](CO)O1)c1cc(Cl)cc(Cl)c1	none
CC(C)C#Cc1cnc2c(c1)C(=O)N([C@H](C)CO)C[C@@H](C)[C@H](CN(C)C(=O)c1cccnc1)O2	none
NC(=O)C1CCN(C(=O)c2cnn(-c3ccccc3)c2NC(=O)c2ccco2)CC1	C2C12 statin 98 (no result: SIRT5 block, Ecoli rRNA inh, S100A4 inh HTS)
Cc1ccc(S(=O)(=O)Nc2ccc3c(c2)C(=O)N([C@H](C)CO)C[C@H](C)[C@@H](CN(C)Cc2ccc(Cl)c(Cl)c2)OCCCC[C@H](C)O3)cc1	SIRT5 block 28, S100A4 inh HTS inconclusive (no result: C2C12 statin)
COc1ccccc1/C=N/NC(=S)NCc1ccco1	Cneo AK release 89.3 (no result: C2C12 statin)
O=C(CNCc1ccccn1)Nc1cc(C(F)(F)F)ccc1N1CCOCC1	SIRT5 block 17.3
COc1ccccc1CNC(=O)C[C@@H]1CC[C@@H]2[C@H](COC[C@@H](O)CN2C(=O)Nc2ccc(Cl)cc2)O1	none
O=C(C[C@@H]1CC[C@@H]2[C@H](COC[C@@H](O)CN2C(=O)c2ccc3c(c2)OCO3)O1)NCCN1CCCC1	S100A4 inh HTS 73 (no result: Cneo AK release, C2C12 statin)
C[C@H]1CN([C@@H](C)CO)C(=O)c2cc(C#CC3CCCCC3)cnc2O[C@@H]1CN(C)S(=O)(=O)c1cccc(F)c1	SIRT5 block 27
COc1ccc2c3c(n(C)c2c1)[C@H](CO)N(C(=O)C1CC1)CC31CCN(C)CC1	none (no result: PGC1a acetyl inh, Cneo AK release, C2C12 statin)
C[C@H]1CN([C@@H](C)CO)C(=O)c2cc(C#CC3CCCCC3)cnc2O[C@H]1CN(C)Cc1cncnc1	S100A4 inh HTS 98
COc1ccc2c3c(n(C)c2c1)[C@@H](CO)N(C(=O)Nc1ccc(F)cc1)CC31CCN(Cc2ccccc2F)CC1	none (no result: Cneo AK release, C2C12 statin)
C[C@@H]1CN([C@@H](C)CO)C(=O)Cc2cc(NC(=O)C3CCCCC3)ccc2O[C@H]1CN(C)Cc1ccc(Cl)c(Cl)c1	none
COc1ccc(CN(C)C[C@@H]2Oc3ccc(NC(=O)C4CC4)cc3C(=O)N([C@@H](C)CO)C[C@H]2C)cc1	Cneo AK release 91.9
C[C@@H]1CN([C@@H](C)CO)C(=O)c2cccc(NC(=O)Nc3ccccc3)c2O[C@@H]1CN(C)S(=O)(=O)c1ccc(F)cc1	C2C12 statin 74
O=C(C[C@H]1CC[C@H](NC(=O)Nc2ccc(C(F)(F)F)cc2)[C@H](CO)O1)NCc1cccc(F)c1	Cneo AK release 91
Cc1noc(C)c1S(=O)(=O)Nc1ccc2c(c1)C(=O)N([C@H](C)CO)C[C@H](C)[C@H](CN(C)S(=O)(=O)c1ccc(F)cc1)OCCCC[C@@H](C)O2	none (no result: C2C12 statin)
O=C(Cn1c(=O)n(Cc2ccco2)c(=O)c2c3c(sc21)CCCCC3)Nc1ccccc1	none (no result: SIRT5 block, Ecoli rRNA inh, S100A4 inh HTS)
CC(C)C1C(c2ccccc2)N(C)C(c2ccccc2)CC1(O)c1ccccc1 (centres undefined)	Ecoli rRNA inh -29.8
O=C(/C=C/Nc1ccccc1C(F)(F)F)c1ccco1	Ecoli rRNA inh -22
C[C@H]1CN([C@@H](C)CO)S(=O)(=O)c2ccc(C#Cc3ccc(F)cc3)cc2O[C@@H]1CN(C)C(=O)c1ccccn1	none
O=C(O)c1cccc(-n2cccc2/C=C2/NC(=O)N(c3cccc(Cl)c3)C2=O)c1	none (no result: Cneo AK release, C2C12 statin)
COc1ccc(OC)c(-c2csc(NC(=O)CN3C(=O)NC4(CCCC4)C3=O)n2)c1	Ecoli rRNA inh -24.5 (no result: PGC1a acetyl inh, Cneo AK release)
C[C@H](CO)N1C[C@H](C)[C@H](CN(C)S(=O)(=O)c2ccc(C#N)cc2)Oc2ncc(C#Cc3ccccc3)cc2C1=O	none
O=C1CN(S(=O)(=O)c2ccccc2)C[C@H]2[C@@H](c3ccc(C#Cc4ccccc4)cc3)[C@@H](CO)N12	none (no result: Cneo AK release, C2C12 statin)
